# High-throughput results deposited in PubChem BioAssay by Broad Institute.
# ARNT TACC3 PPI = disruptors of human ARNT/TACC3 interaction | AID 623870 | 0.66% of 390,000 active | AlphaScreen His-ARNT PAS-B/GST-TACC3 binding, luminescence; TACC3 fragment carries E629A point mutation | inhibition, % at 9.99 µM;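 active means mean inhibition of replicates at least 50% and at least half of replicates each reaching 50%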;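 further: 0% = complete ARNT plus TACC3 wells and 100% = ARNT alone without TACC3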
# PGC1a acetyl inh = modulators of PGC1a acetylation | U2OS PGC1a acetylation, AlphaScreen anti-acetyl-lysine; with virally co-expressed GCN5 acetyltransferase | inhibition, % at 15.6 µM | 0.17% of 350,000 active | AID 651687;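 active means every replicate shows inhibition of at least 40%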;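 further: 0% = neutral control wells and 100% = positive control wells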
# CAL PDZ FP-1 = inhibitors of human CAL PDZ peptide binding. 0.02% of 330,000 active. inhibition, % at 20 µM. AID 504414. Q9HD26. purified CAL PDZ, TMR-peptide fluorescence polarization, 1 h;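 active means highest replicate inhibition of at least 40%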;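 further: plate controls were DMSO neutral control wells for no effect and unlabeled competitor peptide control wells for full effect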
#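 System: tagged CAL PDZ domain. Schedule: 1 h room-temperature incubation prior to read. Signal: fluorescence polarization (mP). Measure: percent inhibition from loss of millipolarization.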
# miR122 inh = inhibitors of miR-122 in Huh7 cells. Huh7 miR-122 Renilla luciferase sensor, 48 h; neutral wells = 0, positive control = 100. activation (reporter increase), % at 12.5 µM. 0.3% of 340,000 active;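 active means mean replicate activation score at least 90 and every replicate individually at or above 90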;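 further: higher luciferase means less miR-122 activity so hits act as miR-122 inhibitors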
# CAL PDZ FP-2 = CAL PDZ (human) peptide binding inhibition | Q9HD26 | purified CAL PDZ, TMR-peptide fluorescence polarization, 1 h | inhibition, % at 24.9 µM | 0.92% of 300,000 active;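 active means mean inhibition of at least 30% with at least half of replicates also reaching 30%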;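 further: 0% = DMSO neutral control and 100% = excess unlabeled competitor peptide PRC23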
# F508del corr = CFTR F508del correction in bronchial cells; 0.36% of 350,000 active; AID 720511; CFBE cells, YFP halide quenching; stimulated with forskolin plus potentiator P3; % fluorescence drop versus neutral controls; activity (quench increase), % at 7.58 µM;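 active means mean added fluorescence quench of at least 8% versus neutral control, with both replicates also reaching 8%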;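 further: cells transiently co-express mutant CFTR-F508del with the halide-sensitive YFP; corrector assay measuring rescue of mutant channel to the surface after 24 h compound exposure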
# The depositor's hits bear a star; nt = not tested or not shown; [ ] = another dose, or the depositor's remark. Only some compounds are listed: those with a hit (about 1.7% of all), similar ones and a draw of the others.
SMILES,ARNT TACC3 PPI,PGC1a acetyl inh,CAL PDZ FP-1,miR122 inh,CAL PDZ FP-2,F508del corr
Cc1c(OCC(=O)NCCN2CCOCC2)ccc2c3c(c(=O)oc12)CCC3,5,nt,-2,-7,-1,11*
CCC(=O)Nc1ccc2c(c1)C(=O)N(C)C[C@H](OC)[C@@H](C)CN(CC1CC1)[C@@H](C)CO2,2,-4,nt,nt,nt,1
Cc1ccc(S(=O)(=O)N[C@@H]2CC[C@H](CCNC(=O)CN3CCOCC3)O[C@@H]2CO)cc1,-15,5,nt,nt,nt,3
COC(=O)c1ccc(NC(=O)CNc2ccccc2)cc1,15,5,-1,nt,43*,1
COC(=O)c1ccsc1NC(=O)c1ccccc1,-8,-7,-1,-3,nt,8.6*
CC[n+]1c(/C=C2\Sc3ccccc3N2C)ccc2cccc(C)c21,16,nt,14,nt,nt,18*
O=C(c1ccccc1F)N1CC[C@@H]2[C@@H](CO)Nc3ccc(-c4cccc(F)c4)cc3[C@@H]21,13,3,nt,104*[16.7 µM],nt,1
COc1cccc(C(=O)NCCOc2cc(C)cc(C)c2)c1,8,25,-2,-2,38*,nt
C[C@H]1CN([C@@H](C)CO)C(=O)c2cccc(NC(=O)Nc3ccccc3)c2O[C@@H]1CN(C)C(=O)Nc1ccc(F)cc1,1,-5,nt,4[16.7 µM],nt,3
FC(F)(F)c1cc(-c2ccccc2)nc(N2CCCCC2)n1,-7,-3,1,-3,-4,nt
CN(C(=O)COc1ccc(Cl)cc1Br)C1CCCCC1,-6,0,-2,-1,71*,-3
O=S(=O)(Nc1ccc(Cl)cc1)c1cccc2cccnc12,38*,-1,-1,99*,-3,-1
O=C1C(N2CCOCC2)=C(n2nnc3ccccc32)C(=O)c2ccccc21,45*,61*,-1,-18,1,nt
Oc1ccc(Cl)cc1N=Nc1ccccc1,-3,-2,0,-5,2,-1
CCN(C(=O)CSc1nc2ccccc2c(=O)n1-c1ccccc1F)C1CCS(=O)(=O)C1 (stereo unspecified),-2,4,1,-10,-4,11*
Cc1nn(C)c(C(=O)Sc2ccccc2)c1[N+](=O)[O-],1,13,1,-2,0,-1
Cc1noc(C)c1NC(=O)N(C)C[C@H]1Oc2ccc(NC(=O)Cc3cn(C)c4ccccc34)cc2C(=O)N([C@@H](C)CO)C[C@@H]1C,-14,0,nt,0[16.7 µM],nt,-1
Cc1cc(C(=O)Nc2ccc3ccccc3c2)c(C)o1,3,nt,-1,4,41*,0
NC(=O)c1ccc(-n2nnnc2SCC(=O)c2ccc(O)c(O)c2)cc1,-1,-11,-1,129*,-7,0
CC(C)CNC(=S)NNC(=O)c1csc2ccccc12,-6,10,nt,81,-3,nt
COc1ccc(CN(C)C[C@H]2Oc3c(NC(=O)NC(C)C)cccc3C(=O)N([C@@H](C)CO)C[C@H]2C)cc1,-11,-5,nt,16[16.7 µM],nt,4
CC(=O)c1cccc(OCc2cc(C(=O)N3CC4C[C@@H]5CC3C[C@H](C4)C5)no2)c1,2,nt,-2,nt,-2,-2
CNC(=O)C[C@H]1CC[C@H]2[C@@H](COC[C@@H](O)CN2Cc2ccc(Cl)c(Cl)c2)O1,15,5,nt,6[16.7 µM],nt,3
C[C@@H]1CN([C@@H](C)CO)C(=O)c2cc(NC(=O)Nc3ccccc3)ccc2O[C@H]1CN(C)Cc1ccc(-c2ccccc2)cc1,1,-5,nt,-8[16.7 µM],nt,-1
COc1ccc(CN(C)C[C@H]2OCCCC[C@@H](C)Oc3ccc(NS(=O)(=O)c4ccc(C)cc4)cc3C(=O)N([C@H](C)CO)C[C@H]2C)cc1,-5,1,nt,-1[16.7 µM],nt,-2
SMILES,ARNT TACC3 PPI,PGC1a acetyl inh,CAL PDZ FP-1,miR122 inh,CAL PDZ FP-2,F508del corr
COc1ccc(-c2cc(C)no2)cc1S(=O)(=O)Nc1ccccc1,-5,-22,-3,120*,-2,-3
CC(=O)Oc1cc(C(=O)OCC(=O)NC23CC4CC(CC(C4)C2)C3)cc(OC(C)=O)c1OC(C)=O,-3,-20,0,-15,nt,10*
O=S(=O)(NC(=NCc1ccccc1)c1ccc(F)cc1)c1ccc(Cl)cc1,-3,-15,1,148*,nt,1
Cc1cc(C)c(C#N)c(Nc2cccc(C)c2C)n1,-24,nt,4,52,83*,1
CCC(=O)Nc1ccc2c(c1)C(=O)N(C)C[C@H](OC)[C@H](C)CN(C(=O)c1ccncc1)[C@@H](C)CO2,-6,11,nt,-5[16.7 µM],nt,2
COCC#Cc1ccc2c(c1)O[C@H](CN(C)S(=O)(=O)c1ccc(OC)cc1)[C@H](C)CN([C@H](C)CO)S2(=O)=O,27,-8,nt,120*[16.7 µM],nt,0
NC(=S)N/N=C/c1ccccc1[N+](=O)[O-],-2,-2,0,nt,3,-1
N#C[C@H]1[C@@H](c2ccc(-c3cccc(F)c3)cc2)[C@H](CO)N1C(=O)NC1CCCC1,-9,-1,nt,nt,nt,0
CNC(=O)C1CC(=O)N(CCc2ccc(OC)cc2)C(=Nc2ccc(OC)cc2)S1 (stereo unspecified),-4,-9,-2,nt,-1,nt
Clc1c(Cl)c(Cl)c2n[nH]nc2c1Cl,2,1,-2,nt,79*,0
C[C@H]1CN([C@@H](C)CO)C(=O)Cc2cc(NC(=O)CCN3CCOCC3)ccc2O[C@@H]1CN(C)Cc1ccc2c(c1)OCO2,nt,-1,nt,2[16.7 µM],nt,3
CC1=NN(c2ccccc2)C(=O)C1N=Nc1ccccc1 (stereo unspecified),nt,nt,-2,nt,-1,-2
C=CCc1cccc(/C=N/NC(=O)C[n+]2ccccc2)c1O,80*,12,0,2,-5,1
O=C1C=C(O)c2[nH]c(=O)ccc2C1=O,36*,nt,-2,nt,-2,0
Cc1cnc(C(=O)N2CCN(S(=O)(=O)c3cc(C(F)(F)F)cc(C(F)(F)F)c3)CC2)cn1,nt,-2,1,3,-4,-3
COCC(=O)N[C@@H]1CC[C@H](CC(=O)N2CCCCC2)O[C@H]1CO,19,6,nt,0[16.7 µM],nt,2
COc1ccccc1-c1cn(CC[C@H]2CC[C@@H](NC(=O)C3CC3)[C@H](CO)O2)nn1,-8,3,nt,nt,nt,-2
COc1ccc(NC(=O)c2ccc(CNS(=O)(=O)c3cccc(OC)c3)cc2)cc1,1,8,-1,0,38*,nt
CCOc1cc(/C=C(/C#N)c2nc3ccccc3[nH]2)ccc1OCc1ccc(C(=O)O)o1,59*,-2,-12,-8,nt,nt
Cc1ccc(S(=O)(=O)N[C@H]2CC[C@H](CCNC(=O)c3ccc4c(c3)OCO4)O[C@H]2CO)cc1,-6,0,nt,nt,nt,-2
Cc1cc(C)c2c(c1)/C(=N/NC(=O)c1ccc(O)cc1)CCC2,1,3,0,nt,69*,-2
CC(=O)c1ccc(OCc2cc(C(=O)NCCc3ccc(Cl)cc3)no2)cc1,-2,-7,2,-6,68*,0
Nc1ccc(S(=O)(=O)NNC(=O)C(=O)NNc2ccccn2)cc1,74*,nt,1,nt,-1,nt
